In brackets after ≈: the same amount, converted by molar mass.
What was measured:
[1] = system: Jurkat; assay: Cytotoxicity against human Jurkat T cells; type: functional, cell-based
Procedure, shortened: (§1)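 Cytotoxicity followed previously published protocols. KB cells (HeLa-derived, ATCC CCL 17) used podophyllotoxin as the positive control. Jurkat T helper cells (ATCC TIB 152) used helenalin. Myosarcoma cells used aculeatin A.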

[2] = system: Staphylococcus epidermidis; assay: Antimicrobial activity against Staphylococcus epidermidis ATCC 12228 by doubling dilution method; type: functional
Procedure, shortened: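 Twofold serial (doubling) dilution susceptibility test following a previously published protocol, with chloramphenicol as the positive control.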

[3] = system: KB; assay: Cytotoxicity against human KB cells; type: functional, cell-based; procedure, shortened: as §1
[4] = Cytotoxicity against Myosarcoma cells; type: functional, cell-based; procedure, shortened: as §1

| SMILES | MIC [2] | IC50 [1] | IC50 [3] | IC50 [4] |
| --- | --- | --- | --- | --- |
| C=C1C(=O)O[C@@H]2C[C@@H](C)[C@@H]3C=CC(=O)[C@@]3(C)[C@@H](O)[C@H]12 [HELENALIN] | – | 0.03 µg/mL (≈ 0.114 µM) | – | – |
| COc1cc([C@@H]2c3cc4c(cc3[C@H](O)[C@H]3COC(=O)[C@H]23)OCO4)cc(OC)c1OC [PODOFILOX] | – | – | 0.005 µg/mL (≈ 0.0121 µM) | – |
| CCCCCCCCCCCCC[C@@H]1C[C@@H](O)C[C@]2(CCC3(C=CC(=O)C=C3)O2)O1 [ACULEATIN A] | – | – | – | 0.3 µg/mL (≈ 0.717 µM) |

Second part, led by results:

| MIC [2] | SMILES | IC50 [1] | IC50 [3] | IC50 [4] |
| --- | --- | --- | --- | --- |
| 4 µg/mL (≈ 12.4 µM) | O=C(N[C@H](CO)[C@H](O)c1ccc([N+](=O)[O-])cc1)C(Cl)Cl [CHLORAMPHENICOL] | – | – | – |
| 16 µg/mL (≈ 28.5 µM) | C=C(C)[C@@H]1C[C@@H](CC2(CC=C(C)C)C(=O)C(C(CC(=O)O)c3ccccc3)=C3O[C@H](C)[C@@H](C)C(=O)C3=C2O)C1(C)C (relative stereo) [BRASILIENSOPHYLLIC ACID B] | > 20 µg/mL | > 20 µg/mL | > 20 µg/mL |
| 16 µg/mL (≈ 28.5 µM) | C=C(C)[C@@H]1C[C@@H](CC2(CC=C(C)C)C(=O)C3=C(O)[C@@H](C)[C@H](C)OC3=C(C(CC(=O)O)c3ccccc3)C2=O)C1(C)C (relative stereo) [ISOBRASILIENSOPHYLLIC ACID A] | > 20 µg/mL | > 20 µg/mL | > 20 µg/mL |
| 16 µg/mL (≈ 28.5 µM) | C=C(C)[C@@H]1C[C@@H](CC2(CC=C(C)C)C(=O)C(C(CC(=O)O)c3ccccc3)=C3O[C@@H](C)[C@@H](C)C(=O)C3=C2O)C1(C)C (relative stereo) [ISOBRASILIENSOPHYLLIC ACID B] | > 20 µg/mL | > 20 µg/mL | > 20 µg/mL |
| 16 µg/mL (≈ 28.5 µM) | C=C(C)[C@@H]1C[C@@H](CC2(CC=C(C)C)C(=O)C3=C(O)[C@@H](C)[C@@H](C)OC3=C(C(CC(=O)O)c3ccccc3)C2=O)C1(C)C (relative stereo) [BRASILIENSOPHYLLIC ACID A] | > 20 µg/mL | > 20 µg/mL | > 20 µg/mL |

Reference: ChEMBL document CHEMBL1151163, “New chromanone acids with antibacterial activity from Calophyllum brasiliense” (J Nat Prod, 2004)
